One experiment has as its target T1, Vitamin D3 receptor (Rattus norvegicus, UniProt P13053).
T1 sequence (P13053 whole entry): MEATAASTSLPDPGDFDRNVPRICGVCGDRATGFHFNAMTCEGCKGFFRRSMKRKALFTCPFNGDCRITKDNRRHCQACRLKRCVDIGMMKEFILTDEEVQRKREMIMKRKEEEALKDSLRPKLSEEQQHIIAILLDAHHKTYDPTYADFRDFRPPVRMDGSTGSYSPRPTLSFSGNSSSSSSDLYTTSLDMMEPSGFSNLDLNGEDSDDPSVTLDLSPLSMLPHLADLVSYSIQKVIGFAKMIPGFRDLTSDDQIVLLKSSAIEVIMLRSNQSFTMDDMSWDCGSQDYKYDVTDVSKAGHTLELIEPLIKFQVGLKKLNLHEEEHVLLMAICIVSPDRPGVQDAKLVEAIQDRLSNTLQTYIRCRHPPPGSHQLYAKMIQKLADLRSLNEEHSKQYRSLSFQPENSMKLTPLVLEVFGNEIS
Briefly: Displacement of [3H]-1alpha25-(OH)2D3 from full length recombinant rat vitamin D receptor by scintillation counting analysis. The procedure, abridged: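 [3H]-1α,25(OH)2D3 at 1 nM final plus unlabeled ligand (ethanol ≤10%), incubated overnight on ice. Bound ligand captured on hydroxylapatite, washed with Tris–EDTA/0.5% Triton X-100, scintillation counted. Ki from dose-response curves using Kd 0.2 nM; duplicates on two to three occasions.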
(In general: Loss of bound radioactivity is the signal in a displacement assay; it reports binding, not function.)

For experiment [1], the system named is Rattus norvegicus. Put plainly: Induction of bone calcium mobilization into serum of Sprague-Dawley rat assessed as total serum calcium level at 105300 pmol, ip administered 4 doses at 24 hrs interval measured 24 hrs post last dose (reference value: 4.5 mg/dL). The format is functional. The procedure, abridged:
(§1)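 Group-housed rats on Diet 11 (0.47% Ca) + AEK oil for 1 week, then 0.02% Ca for 3 weeks, then 0.47% Ca for 1 week, then 2 weeks on 0.02% Ca. Dosing in the final week: four ip doses about 24 h apart. Blood taken from the severed neck 24 h after the last dose; serum calcium measured as the bone calcium mobilization index.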

The test system of experiment [2] is HL-60. Put plainly: Potency index, ratio of 1alpha,25-(OH)2D3 ED50 to compound ED50 for induction of differentiation of human HL60 promyelocytes to monocytes. The format is functional. Put shortly: (§2)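 HL-60 cells grown in RPMI-1640 with 10% FBS at 37 °C, 5% CO2, plated at 1.2 × 10^5 cells/plate. Dosed in duplicate 18 h after plating (final ethanol <0.2%). After 4 days, NBT reduction read by counting 200 cells for formazan deposits. ED50 is the concentration giving 50% maturation, from dose-response curves; repeated 2 to 3 times, mean reported. Ratio = ED50 of 1α,25-(OH)2D3 / ED50 of analogue.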

In experiment [3] the target is T2, Vitamin D3 receptor (Rattus norvegicus) (UniProt P13053).
T2 sequence (whole entry): T1 sequence (P13053 whole entry)
Put plainly: Potency index, ratio of 1alpha,25-(OH)2D3 Ki to compound Ki for full length recombinant rat vitamin D receptor.

Experiment [4] concerns HL-60. Put plainly: Induction of differentiation of human HL60 promyelocytes to monocytes after 4 days by nitro blue tetrazolium reduction assay. The format is functional. Particulars: for EC50: Homo sapiens, HL-60, 96 h, read-out: ED50 (the source's name). Put shortly:
as §2

Experiment [5] has as its system Rattus norvegicus. Briefly: Induction of bone calcium mobilization into serum of Sprague-Dawley rat assessed as total serum calcium level at 7020 pmol, ip administered 4 doses at 24 hrs interval measured 24 hrs post last dose (reference value: 4.5 mg/dL). The format is functional. The procedure, abridged:
as §1

Experiment [6] can be described thus: Potency index, ratio of 1alpha,25-(OH)2D3 ED50 to compound ED50 for induction of transcriptional activity in rat ROS 17/2.8 cells. The format is functional. Put shortly:
(§3)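 ROS 17/2.8 cells stably transfected with 24-hydroxylase promoter–luciferase reporter, dosed over a range of concentrations. Harvested 16 h after dosing; luciferase read on a luminometer. ED50 is the concentration raising luciferase activity by 50%, from dose-response curves. Ratio = ED50 of 1α,25-(OH)2D3 / ED50 of analogue.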

In experiment [7] the test system is Rattus norvegicus. Briefly: Induction of intestinal calcium transport in Sprague-Dawley rat assessed as ratio of serosal calcium to mucosal calcium level at 105300 pmol, ip administered 4 doses at 24 hrs interval measured 24 hrs post last dose by everted gut sac method (reference value: 4.3). The format is functional.
The nature of experiment [8]: Induction of transcriptional activity in rat ROS 17/2.8 cells after 16 hrs by 24-hydroxylase luciferase reporter gene assay. The format is functional. To be noted: for EC50: Rattus norvegicus, 16 h, read-out: ED50 (the source's name). Put shortly:
as §3

For experiment [9], the system named is Rattus norvegicus. Put plainly: Induction of intestinal calcium transport in Sprague-Dawley rat assessed as ratio of serosal calcium to mucosal calcium level at 7020 pmol, ip administered 4 doses at 24 hrs interval measured 24 hrs post last dose by everted gut sac method (reference value: 4.3). The format is functional.
In experiment [10] the test system is Rattus norvegicus. Briefly: Induction of intestinal calcium transport in Sprague-Dawley rat assessed as ratio of serosal calcium to mucosal calcium level at 35100 pmol, ip administered 4 doses at 24 hrs interval measured 24 hrs post last dose by everted gut sac method (reference value: 4.3). The format is functional.
Experiment [11] concerns Rattus norvegicus. Briefly: Induction of bone calcium mobilization into serum of Sprague-Dawley rat assessed as total serum calcium level at 35100 pmol, ip administered 4 doses at 24 hrs interval measured 24 hrs post last dose (reference value: 4.5 mg/dL). The format is functional. The procedure, abridged: as §1
Experiment [12] concerns Rattus norvegicus. Put plainly: Induction of bone calcium mobilization into serum of Sprague-Dawley rat assessed as total serum calcium level at 260 pmol, ip administered 4 doses at 24 hrs interval measured 24 hrs post last dose (reference value: 4.5 mg/dL). The format is functional. Put shortly:
as §1

Experiment [13] concerns Rattus norvegicus. Put plainly: Induction of bone calcium mobilization into serum of Sprague-Dawley rat assessed as serum calcium level at 87 pmol, ip administered 4 doses at 24 hrs interval measured 24 hrs post last dose (reference value: 4.9 mg/dL). The format is functional. Put shortly: as §1
In experiment [14] the test system is Rattus norvegicus. Put plainly: Induction of bone calcium mobilization into serum of Sprague-Dawley rat assessed as serum calcium level at 780 pmol, ip administered 4 doses at 24 hrs interval measured 24 hrs post last dose (reference value: 4.9 mg/dL). The format is functional. The procedure, abridged: as §1
Experiment [15] concerns Rattus norvegicus. Put plainly: Induction of intestinal calcium transport in Sprague-Dawley rat assessed as ratio of serosal calcium to mucosal calcium level at 780 pmol, ip administered 4 doses at 24 hrs interval measured 24 hrs post last dose by everted gut sac method (reference value: 4.1). The format is functional.
The subject of experiment [16] is Rattus norvegicus. Put plainly: Induction of bone calcium mobilization into serum of Sprague-Dawley rat assessed as serum calcium level at 7020 pmol, ip administered 4 doses at 24 hrs interval measured 24 hrs post last dose (reference value: 4.9 mg/dL). The format is functional. Put shortly:
as §1

For experiment [17], the system named is Rattus norvegicus. Briefly: Induction of bone calcium mobilization into serum of Sprague-Dawley rat assessed as serum calcium level at 35100 pmol, ip administered 4 doses at 24 hrs interval measured 24 hrs post last dose (reference value: 4.9 mg/dL). The format is functional. Put shortly:
as §1

The subject of experiment [18] is Rattus norvegicus. Briefly: Induction of intestinal calcium transport in Sprague-Dawley rat assessed as ratio of serosal calcium to mucosal calcium level at 35100 pmol, ip administered 4 doses at 24 hrs interval measured 24 hrs post last dose by everted gut sac method (reference value: 4.1). The format is functional.
Experiment [19] concerns Rattus norvegicus. Put plainly: Induction of intestinal calcium transport in Sprague-Dawley rat assessed as ratio of serosal calcium to mucosal calcium level at 7020 pmol, ip administered 4 doses at 24 hrs interval measured 24 hrs post last dose by everted gut sac method (reference value: 4.1). The format is functional.

Turning to `C/C=C1\CC[C@]2(C)[C@@H]([C@H](C)CCCC(C)(C)O)CC[C@H]2\C1=C\C=C1C[C@@H](O)C[C@H](O)C1`, on Vitamin D3 receptor, the Ki (commonly a measure of affinity in units of concentration, obtained from inhibition or displacement) was above 10000 nM. Further, the figures for the Activity with Rattus norvegicus [1] and in the experiment with Rattus norvegicus [5] were 4.5 mg/dL and 4.6 mg/dL, respectively. The “Ratio ED50” value (with HL-60 [2]; in [6]) was 0.0001 in each case. Further, the Ratio Ki in experiment [3] is below 1e-05. For the same compound, the results for the EC50 (in the experiment on HL-60 [4]; in [8]) were 10000 nM and 1000 nM, respectively. Further, the Ratio with Rattus norvegicus [7] worked out at 7.3; with Rattus norvegicus [9] it was 6.6.
With `C=C1CC[C@]2(C)[C@@H]([C@H](C)CCCC(C)(C)O)CC[C@H]2/C1=C/C=C1/C[C@@H](O)C[C@H](O)[C@@H]1C`, at Vitamin D3 receptor, the Ki is above 10000 nM. Moreover, the “Ratio ED50” value was 0.0001 with HL-60 [2] and 0.003 in experiment [6]. Moreover, the Ratio Ki in experiment [3] is below 1e-05. Besides, in the experiment with HL-60 [4], the EC50 stood at 10000 nM. This compound yielded an ED50 in experiment [8] of 9 ×10⁻⁸ M.
Regarding `C=C1/C(=C\C=C2/[C@H](C)CC[C@]3(C)[C@@H]([C@H](C)CCCC(C)(C)O)CC[C@@H]23)C[C@@H](O)C[C@@H]1O`, the Ratio is 6.2 in the experiment on Rattus norvegicus [10] and 7.9 in the experiment on Rattus norvegicus [9]. The Ki at Vitamin D3 receptor is 20 nM. Further, the “Ratio ED50” value is listed as 0.0001 with HL-60 [2] and 0.006 in experiment [6]. For the same compound, in experiment [3], the Ratio Ki is 0.005. The results for the ED50 (in the experiment with HL-60 [4]; in experiment [8]) were 5 ×10⁻⁶ M and 5 ×10⁻⁸ M, respectively. The results for the Activity in the experiment with Rattus norvegicus [5] and in the experiment on Rattus norvegicus [11] were 4.3 mg/dL and 4.6 mg/dL, respectively.
As for `C=C1CC[C@]2(C)[C@@H]([C@H](C)CCCC(C)(C)O)CC[C@H]2/C1=C/C=C1C[C@@H](O)C[C@H](O)C1`, the figures for the Ratio with Rattus norvegicus [10] and with Rattus norvegicus [9] were 4.6 and 5.3, respectively. Also, on Vitamin D3 receptor, the Ki stood at 20 nM. Also, the “Ratio ED50” value in the experiment on HL-60 [2] came out at 0.002; in experiment [6], 0.006. Moreover, the Ratio Ki in experiment [3] was 0.005. Besides, the EC50 in the experiment with HL-60 [4] was 1000 nM. In addition, the figures for the Activity with Rattus norvegicus [5] and in the experiment with Rattus norvegicus [11] were 4.3 mg/dL and 4.4 mg/dL, respectively. The compound further registered an ED50 in experiment [8] of 5 ×10⁻⁸ M.
Consider `C=C1/C(=C\C=C2/CCC[C@]3(C)[C@@H]([C@H](C)CCCC(C)(C)O)CC[C@@H]23)C[C@@H](O)C[C@@H]1O` [CALCITRIOL], for which the ED50 is listed as 2 ×10⁻⁹ M in the experiment on HL-60 [4] and 3 ×10⁻¹⁰ M in experiment [8]. Moreover, the figures for the Activity in the experiment with Rattus norvegicus [12], in the experiment with Rattus norvegicus [13] and in the experiment with Rattus norvegicus [14] were 5.6 mg/dL, 6.2 mg/dL and 7.3 mg/dL, respectively.
Take `C=C1CC[C@]2(C)[C@@H]([C@H](C)CCCC(C)(C)O)CC[C@H]2/C1=C/C=C1/C[C@@H](O)C[C@H](O)[C@H]1C`: the Ki at Vitamin D3 receptor is above 10000 nM. The “Ratio ED50” value (with HL-60 [2]; in experiment [6]) was 0.0001 throughout. Besides, the Ratio Ki in experiment [3] was below 1e-05. The figures for the EC50 (with HL-60 [4]; in [8]) were 10000 nM and 1000 nM, respectively.
In the case of `C[C@H](CCCC(C)(C)O)[C@H]1CC[C@H]2/C(=C/C=C3C[C@@H](O)C[C@H](O)C3)[C@@H](C)CC[C@]12C`, the Ki at Vitamin D3 receptor worked out at 0.2 nM. The figures for the “Ratio ED50” value (with HL-60 [2]; in experiment [6]) were 0.2 and 1, respectively. Besides, the Ratio Ki in [3] was 0.5. The ED50 in the experiment on HL-60 [4] turned out to be 9 ×10⁻⁹ M; in experiment [8] it was 3 ×10⁻¹⁰ M. In addition, the Ratio in the experiment on Rattus norvegicus [15] is 5; with Rattus norvegicus [18], 8.8; in the experiment with Rattus norvegicus [19] it was 10.1. The Activity in the experiment on Rattus norvegicus [14] is 4.8 mg/dL; in the experiment on Rattus norvegicus [16] it was 4.5 mg/dL; in the experiment on Rattus norvegicus [17], 5.4 mg/dL.
